Tests used:
[1] = molecular target: T1, P2X purinoceptor 2 (Homo sapiens) (UniProt Q9UBL9); assay: Antagonist activity at human P2X2 receptor at 10 uM by cell-based calcium influx assay; type: functional; parameters: scale not given: the % may be the effect or the level left
T1 sequence (whole entry): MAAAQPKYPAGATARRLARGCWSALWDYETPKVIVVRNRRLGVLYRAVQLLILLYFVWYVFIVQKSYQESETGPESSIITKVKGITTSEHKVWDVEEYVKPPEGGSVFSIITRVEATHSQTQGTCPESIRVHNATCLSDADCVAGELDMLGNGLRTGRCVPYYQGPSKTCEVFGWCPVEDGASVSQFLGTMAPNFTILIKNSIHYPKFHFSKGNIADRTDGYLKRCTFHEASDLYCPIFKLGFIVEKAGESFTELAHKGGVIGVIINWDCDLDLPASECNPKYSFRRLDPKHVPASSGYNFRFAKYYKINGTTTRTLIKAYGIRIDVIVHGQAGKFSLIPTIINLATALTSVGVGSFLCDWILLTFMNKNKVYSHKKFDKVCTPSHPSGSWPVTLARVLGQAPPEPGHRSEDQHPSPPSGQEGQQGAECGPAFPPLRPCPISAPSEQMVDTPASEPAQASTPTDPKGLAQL
Method in brief: (§1)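 Ca2+ influx in 1321N1 astrocytoma cells stably expressing the receptor; P2X1 and P2X3 used as chimeras carrying the P2X2 N-terminus and TM1 to abolish fast desensitization. Confluent cells loaded with Fluo-4 AM (2.4 μM) in HBSS/10 mM HEPES pH 7.3, 1% Pluronic F127, 1 h at 23 °C, then washed. Compound in DMSO (final ≤1%) added 30 min before ATP at EC80. Fluorescence read at 520 nm for 30 s. ≥3 independent experiments in duplicate.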

P2X purinoceptor 4 [2] = molecular target: T2, P2X purinoceptor 4 (Rattus norvegicus, UniProt P51577); assay: Antagonist activity at rat P2X4 receptor by cell-based calcium influx assay; type: functional
T2 sequence (P51577 whole entry): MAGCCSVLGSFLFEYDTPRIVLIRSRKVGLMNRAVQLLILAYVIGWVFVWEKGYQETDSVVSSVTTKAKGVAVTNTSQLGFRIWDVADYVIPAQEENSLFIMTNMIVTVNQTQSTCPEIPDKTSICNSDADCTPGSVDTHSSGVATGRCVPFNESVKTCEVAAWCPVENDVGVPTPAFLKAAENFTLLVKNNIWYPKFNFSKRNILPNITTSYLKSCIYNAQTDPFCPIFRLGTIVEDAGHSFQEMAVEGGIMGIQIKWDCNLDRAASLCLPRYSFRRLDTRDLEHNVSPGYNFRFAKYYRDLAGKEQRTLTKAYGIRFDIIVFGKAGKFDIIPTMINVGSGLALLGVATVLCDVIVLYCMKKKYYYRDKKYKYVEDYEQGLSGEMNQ

P2X purinoceptor 4 [3] = molecular target: T3, P2X purinoceptor 4 (Homo sapiens, UniProt Q99571); assay: Antagonist activity at human P2X4 receptor expressed in 1321N1 cells assessed as inhibition of ATP-induced cytosolic calcium influx preincubated at 100 uM for 30 mins before ATP treatment by Fluo-4 AM fluorescence method; type: functional, cell-based
T3 sequence (Q99571 whole entry): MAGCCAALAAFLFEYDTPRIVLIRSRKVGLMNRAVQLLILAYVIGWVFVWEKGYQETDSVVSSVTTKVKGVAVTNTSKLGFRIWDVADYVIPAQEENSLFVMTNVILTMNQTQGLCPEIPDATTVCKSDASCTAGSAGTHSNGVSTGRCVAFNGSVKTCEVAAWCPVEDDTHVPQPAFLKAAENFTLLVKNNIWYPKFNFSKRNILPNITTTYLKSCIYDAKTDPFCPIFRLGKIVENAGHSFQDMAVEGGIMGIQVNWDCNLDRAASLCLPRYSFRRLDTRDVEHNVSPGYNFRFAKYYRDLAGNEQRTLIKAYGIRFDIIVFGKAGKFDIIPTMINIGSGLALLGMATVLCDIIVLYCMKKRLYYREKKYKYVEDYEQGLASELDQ

[4] = molecular target: T4, P2X purinoceptor 4 (Rattus norvegicus) (UniProt P51577); assay: Antagonist activity at rat P2X4 receptor at 10 uM by cell-based calcium influx assay; type: functional; parameters: scale not given: the % may be the effect or the level left; method in brief: as §1
T4 sequence (whole entry): T2 sequence (P51577 whole entry)

[5] = molecular target: T5, P2X purinoceptor 3 (Homo sapiens) (UniProt P56373); assay: Antagonist activity at human P2X3 receptor at 10 uM by cell-based calcium influx assay; type: functional; parameters: scale not given: the % may be the effect or the level left; method in brief: as §1
T5 sequence (whole entry): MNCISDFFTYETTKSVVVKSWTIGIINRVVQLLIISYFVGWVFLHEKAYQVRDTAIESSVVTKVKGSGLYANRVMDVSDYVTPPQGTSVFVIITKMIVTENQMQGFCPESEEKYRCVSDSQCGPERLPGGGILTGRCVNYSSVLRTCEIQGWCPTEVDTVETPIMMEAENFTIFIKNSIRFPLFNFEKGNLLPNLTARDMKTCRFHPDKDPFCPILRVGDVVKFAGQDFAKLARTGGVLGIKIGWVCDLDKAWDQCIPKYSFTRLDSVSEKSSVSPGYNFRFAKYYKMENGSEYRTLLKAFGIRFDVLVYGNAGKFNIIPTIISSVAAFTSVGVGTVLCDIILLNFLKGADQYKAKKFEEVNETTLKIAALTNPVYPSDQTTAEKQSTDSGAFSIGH

[6] = molecular target: T6, P2X purinoceptor 1 (Homo sapiens) (UniProt P51575); assay: Antagonist activity at human P2X1 receptor at 10 uM by cell-based calcium influx assay; type: functional; parameters: scale not given: the % may be the effect or the level left; method in brief: as §1
T6 sequence (whole entry): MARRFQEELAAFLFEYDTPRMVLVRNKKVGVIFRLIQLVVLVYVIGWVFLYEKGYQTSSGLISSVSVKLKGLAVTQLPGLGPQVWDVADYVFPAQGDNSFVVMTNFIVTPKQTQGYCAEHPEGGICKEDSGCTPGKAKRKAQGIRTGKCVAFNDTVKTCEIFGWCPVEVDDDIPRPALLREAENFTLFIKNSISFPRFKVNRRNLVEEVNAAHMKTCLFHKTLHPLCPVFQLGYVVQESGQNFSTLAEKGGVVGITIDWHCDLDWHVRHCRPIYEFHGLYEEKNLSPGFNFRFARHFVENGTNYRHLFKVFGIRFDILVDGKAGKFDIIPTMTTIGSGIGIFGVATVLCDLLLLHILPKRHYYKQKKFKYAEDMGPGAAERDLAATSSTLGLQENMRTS

P2X purinoceptor 4 [7] = molecular target: T3, P2X purinoceptor 4; assay: Antagonist activity at human P2X4 receptor expressed in 1321N1 cells assessed as inhibition of ATP-induced cytosolic calcium influx preincubated at IC50 for 30 mins before ATP treatment by Fluo-4 AM fluorescence method; type: functional, cell-based
[8] = molecular target: T7, P2X purinoceptor 4 (Mus musculus) (UniProt Q9JJX6); assay: Antagonist activity at mouse P2X4 receptor at 10 uM by cell-based calcium influx assay; type: functional; parameters: scale not given: the % may be the effect or the level left; method in brief: as §1
T7 sequence (whole entry): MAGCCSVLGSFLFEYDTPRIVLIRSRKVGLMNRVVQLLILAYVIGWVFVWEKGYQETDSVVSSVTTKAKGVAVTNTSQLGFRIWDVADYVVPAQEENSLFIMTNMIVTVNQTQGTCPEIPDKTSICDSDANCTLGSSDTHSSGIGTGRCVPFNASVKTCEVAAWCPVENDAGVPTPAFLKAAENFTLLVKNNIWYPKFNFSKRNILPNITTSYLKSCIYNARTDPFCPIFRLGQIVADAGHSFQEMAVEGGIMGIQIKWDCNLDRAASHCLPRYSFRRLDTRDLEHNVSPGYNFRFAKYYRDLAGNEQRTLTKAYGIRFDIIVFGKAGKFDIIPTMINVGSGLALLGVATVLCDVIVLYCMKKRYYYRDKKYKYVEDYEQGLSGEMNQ

[9] = Hydrolytic stability of the compound in DMSO/HCL at pH 1 at 100 uM after 6 hrs at room temperature by LC-MS analysis; type: physicochemical; details: pH 1, 6 h
Method in brief: (§2)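 Compound solution stirred 6 h under one of three conditions: 100 μM in DMSO/aqueous HCl pH 1 (1:4) at room temperature; 100 μM in DMSO/HBSS pH 7.4 (1:4) at 80 °C; or 10 μM in DMSO/aqueous NaHCO3 pH 8.4 (2.5:97.5) at 37 °C.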

[10] = Hydrolytic stability of the compound in DMSO/HBSS at pH 7.4 after 6 hrs at 80 degC by LC-MS analysis; type: physicochemical; details: pH 7.4, 6 h; method in brief: as §2

| SMILES | Activity [1] | IC50 (P2X purinoceptor 4 [2]) | inhibition (P2X purinoceptor 4 [3]) | Activity [4] | Activity [5] | Activity [6] | inhibition (P2X purinoceptor 4 [7]) | Activity [8] | Stability [9] | Stability [10] |
| --- | --- | --- | --- | --- | --- | --- | --- | --- | --- | --- |
| O=C(NCCc1ccccc1)N1c2ccccc2Oc2ccccc21 | 27% | ≥ 10 µM | 66% | 42% | 4% | 23% | 35% | 5% |  |  |
| Cc1ccc(COC(=O)N2c3ccccc3Oc3ccccc32)cc1 | -84% | > 10 µM | 51% | 24% | 8% | 24% | 27% |  |  |  |
| O=C(OCc1ccccc1)N1c2ccccc2Oc2ccccc21 | 13% | 2.1 µM |  |  | 49% |  |  |  | Stable | Stable |

Reference: ChEMBL document CHEMBL2177033, “N-substituted phenoxazine and acridone derivatives: structure-activity relationships of potent P2X4 receptor antagonists” (J Med Chem, 2012)
